ChEMBL document CHEMBL1125320, “Imidazole-5-acrylic acids: potent nonpeptide angiotensin II receptor antagonists designed using a novel peptide pharmacophore model” (J Med Chem, 1992)

Experiments:
[1] = molecular target: Angiotensin II receptor (Oryctolagus cuniculus); assay: Inhibition of angiotensin II induced vasoconstriction of rabbit aorta
[2] = molecular target: T1, Type-1 angiotensin II receptor B (Rattus norvegicus, UniProt P29089); assay: Inhibition of [125I]angiotensin II receptor specific binding to rat mesenteric arteries
T1 sequence (P29089 whole entry): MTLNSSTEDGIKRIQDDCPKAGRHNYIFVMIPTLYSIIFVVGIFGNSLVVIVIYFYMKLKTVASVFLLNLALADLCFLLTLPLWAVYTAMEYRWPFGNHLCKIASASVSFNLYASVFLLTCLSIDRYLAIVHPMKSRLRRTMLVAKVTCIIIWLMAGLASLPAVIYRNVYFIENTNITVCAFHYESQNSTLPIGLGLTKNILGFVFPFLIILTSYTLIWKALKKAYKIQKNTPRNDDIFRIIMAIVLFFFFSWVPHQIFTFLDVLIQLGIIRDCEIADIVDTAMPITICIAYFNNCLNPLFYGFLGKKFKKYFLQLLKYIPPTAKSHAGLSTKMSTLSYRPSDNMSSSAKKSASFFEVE

Angiotensin II receptor = molecular target: T2, Angiotensin II receptor (Rattus norvegicus, UniProt P29089+P25095+P35351); assay: Inhibition of [125I]angiotensin II specific binding to rat mesenteric arteries; type: protein assay
T2 sequence (P29089 whole entry): T1 sequence (P29089 whole entry)
T2 sequence (P25095 whole entry): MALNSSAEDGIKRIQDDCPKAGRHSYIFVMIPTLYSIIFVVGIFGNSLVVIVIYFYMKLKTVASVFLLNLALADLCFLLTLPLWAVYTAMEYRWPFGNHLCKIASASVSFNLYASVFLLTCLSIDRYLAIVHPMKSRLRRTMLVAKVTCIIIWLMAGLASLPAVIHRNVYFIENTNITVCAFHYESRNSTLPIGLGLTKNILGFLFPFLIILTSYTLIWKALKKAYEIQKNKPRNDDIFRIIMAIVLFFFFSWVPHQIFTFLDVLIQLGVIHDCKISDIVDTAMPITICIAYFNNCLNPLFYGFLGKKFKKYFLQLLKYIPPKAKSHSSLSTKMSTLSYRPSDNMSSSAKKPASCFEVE
T2 sequence (P35351 whole entry): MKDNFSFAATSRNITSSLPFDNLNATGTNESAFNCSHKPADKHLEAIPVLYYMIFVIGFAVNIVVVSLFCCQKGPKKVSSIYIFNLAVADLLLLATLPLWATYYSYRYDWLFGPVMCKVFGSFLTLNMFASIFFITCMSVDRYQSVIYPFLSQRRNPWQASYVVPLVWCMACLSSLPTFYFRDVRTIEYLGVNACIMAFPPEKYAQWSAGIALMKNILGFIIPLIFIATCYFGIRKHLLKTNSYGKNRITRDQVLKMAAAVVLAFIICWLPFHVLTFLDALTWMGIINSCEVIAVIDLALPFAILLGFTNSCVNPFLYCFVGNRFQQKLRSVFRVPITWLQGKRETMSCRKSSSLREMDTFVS

Rattus norvegicus [3] = assay: Compound was evaluated in vivo, for the dose that produced 50% inhibition of the pressor response to AII in conscious normotensive rats after iv administration; type: functional; conditions: read-out: ID50 (the source's name)
Method in brief: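 Conscious normotensive rats with indwelling femoral arterial and venous catheters were tested 2-3 days after surgery while in a restrainer, with continuous arterial pressure recording. The MAP rise to iv angiotensin II 250 ng/kg was measured at time points before and after iv compound at 0.3-300 mg/kg.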

[4] = molecular target: T3, Type-1 angiotensin II receptor (Oryctolagus cuniculus) (UniProt P34976); assay: (§1) Compound was evaluated for the inhibition of AII-induced vasoconstriction of the rabbit aorta; type: functional, tissue-based
T3 sequence (whole entry): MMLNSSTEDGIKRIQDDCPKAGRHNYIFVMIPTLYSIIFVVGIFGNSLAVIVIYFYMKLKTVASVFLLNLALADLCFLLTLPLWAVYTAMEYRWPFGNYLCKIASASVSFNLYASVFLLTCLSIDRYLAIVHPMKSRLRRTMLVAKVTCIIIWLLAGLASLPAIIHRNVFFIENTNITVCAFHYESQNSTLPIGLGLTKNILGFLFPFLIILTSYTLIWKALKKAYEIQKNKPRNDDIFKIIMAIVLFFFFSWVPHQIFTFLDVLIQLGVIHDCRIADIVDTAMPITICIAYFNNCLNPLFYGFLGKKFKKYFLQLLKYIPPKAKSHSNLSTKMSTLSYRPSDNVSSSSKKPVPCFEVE
Method in brief: (§2)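 Isolated rabbit aorta ring segments mounted on metal supports attached to force displacement transducers. Cumulative angiotensin II concentration-response curves were run without antagonist or after a 30-min antagonist incubation.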

[5] = molecular target: T3, Type-1 angiotensin II receptor (Oryctolagus cuniculus); assay: (§3) Compound was evaluated for the inhibition of Angiotensin II receptor induced vasoconstriction of the rabbit aorta; type: functional, tissue-based
Method in brief: as §2

Rattus norvegicus [6] = assay: Compound was evaluated in vivo, for the dose that produced 50% inhibition of the pressor response to AII in conscious normotensive rats after intraduodenal administration; type: functional; conditions: read-out: ID50 (the source's name)
[7] = molecular target: Angiotensin II receptor (Oryctolagus cuniculus); assay: Compound was evaluated for the inhibition of Angiotensin II receptor, induced vasoconstriction of the rabbit aorta
[8] = molecular target: T3, Type-1 angiotensin II receptor (Oryctolagus cuniculus); assay: as §1; type: tissue-based
Method in brief: as §2

[9] = molecular target: T1, Type-1 angiotensin II receptor B; assay: Compound was evaluated for the inhibition of [125I]AII specific binding to rat mesenteric arteries
Method in brief: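 Particulate fraction from rat mesenteric arteries incubated in Tris buffer with 80 pM [125I]angiotensin II, with or without antagonist, for 1 h at 25 °C. The incubation was stopped by rapid filtration, and filter-bound radioligand was counted on a γ counter. Inhibition of specific binding; n = 3-5.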

[10] = molecular target: T3, Type-1 angiotensin II receptor (Oryctolagus cuniculus); assay: as §3; type: tissue-based
Method in brief: as §2

[11] = molecular target: T3, Type-1 angiotensin II receptor (Oryctolagus cuniculus); assay: as §1
Method in brief: as §2

Row | Compound | Kb [1] | IC50 (Angiotensin II receptor) | other results
1 | CCCCc1ncc(/C=C(\Cc2ccc(N)cc2)C(=O)O)n1Cc1ccccc1Cl | 320 nM |  | IC50 [2]: 3000 nM
2 | CCCCc1ncc(/C=C\C(=O)O)n1Cc1ccccc1Cl | 810 nM | 8900 nM | ED50 (Rattus norvegicus [3]): 15 mg/kg
3 | CCCCc1ncc(/C=C(\Cc2ccc3ccccc3c2)C(=O)O)n1Cc1ccccc1Cl | 14600 nM | 21900 nM | 
4 | CCCCc1ncc(CCCC(=O)O)n1Cc1ccccc1Cl | 15000 nM | > 10000 nM | 
5 | CCCCc1ncc(/C=C(/Cc2ccccc2)C(=O)O)n1Cc1ccccc1Cl |  |  | Kb [4]: 8700 nM
6 | CCCCc1ncc(/C(C)=C/C(=O)O)n1Cc1ccccc1Cl | 660 nM | 3600 nM | 
7 | CCCCc1ncc(/C=C(\Cc2cccs2)C(=O)O)n1Cc1ccccc1Cl |  |  | ED50 (Rattus norvegicus [3]): 3.6 mg/kg
8 | CCCCc1ncc(CCCCC(=O)O)n1Cc1ccccc1Cl | 11000 nM | 17000 nM | 
9 | CCCCc1ncc(/C=C(\CCc2cccs2)C(=O)O)n1Cc1ccccc1Cl |  | 860 nM | Kb [5]: 140 nM
10 | CCCCc1ncc(/C=C(\Cc2ccc(O)c(O)c2)C(=O)O)n1Cc1ccccc1Cl |  | 58 nM | ED50 (Rattus norvegicus [6]): 20 mg/kg; Kb [4]: 140 nM
11 | CCCCc1ncc(/C=C/C(=O)O)n1Cc1ccccc1Cl | 14000 nM | 124000 nM | 
12 | CCCCc1ncc(/C=C(\Cc2ccccc2C)C(=O)O)n1Cc1ccccc1Cl | 1140 nM |  | IC50 [2]: 5000 nM
13 | CCCCc1ncc(/C=C(\Cc2cc(OC)cs2)C(=O)O)n1Cc1ccccc1Cl | 30 nM |  | IC50 [2]: 300 nM
14 | CCCCc1ncc(/C=C(\Cc2ccc(OC)c(OC)c2)C(=O)O)n1Cc1ccccc1Cl |  | 6800 nM | Kb [7]: 620 nM
15 | CCCCc1ncc(/C=C(\Cc2ccccn2)C(=O)O)n1Cc1ccccc1Cl | 2900 nM | 820 nM | 
16 | CCCCc1ncc(/C=C(\Cc2ccc(OC)cc2)C(=O)O)n1Cc1ccccc1Cl | 120 nM | 810 nM | ED50 (Rattus norvegicus [3]): 9 mg/kg
17 | CCCCc1ncc(/C=C(\Cc2ccco2)C(=O)O)n1Cc1ccccc1Cl | 50 nM | 1200 nM | 
18 | CCCCc1ncc(/C=C(\Cc2cccc(OC)c2)C(=O)O)n1Cc1ccccc1Cl | 270 nM | 810 nM | ED50 (Rattus norvegicus [3]): 10 mg/kg
19 | CCCCc1ncc(/C=C(/C(=O)O)C(C)c2ccccc2)n1Cc1ccccc1Cl (stereo not drawn) | 240 nM | 4600 nM | 
20 | CCCCc1ncc(/C=C(\Cc2ccoc2)C(=O)O)n1Cc1ccccc1Cl | 30 nM | 360 nM | 
21 | CCCCc1ncc(CCCCCC(=O)O)n1Cc1ccccc1Cl | 7000 nM | 19000 nM | 
22 | CCCCc1ncc(/C=C(\Cc2ccc([N+](=O)[O-])cc2)C(=O)O)n1Cc1ccccc1Cl | 310 nM |  | IC50 [2]: 400 nM
23 | CCCCc1ncc(/C=C(\Cc2cc(OC)c(OC)c(OC)c2)C(=O)O)n1Cc1ccccc1Cl | 1700 nM | 1900 nM | 
24 | CCCCc1ncc(CC(=O)O)n1Cc1ccccc1Cl |  |  | ED50 (Rattus norvegicus [3]): 22.5 mg/kg

Row | Compound | Kb [1] | IC50 (Angiotensin II receptor) | other results
25 | CCCCc1ncc(/C=C(\Cc2sccc2C)C(=O)O)n1Cc1ccccc1Cl | 280 nM |  | IC50 [2]: 730 nM
26 | CCCCc1ncc(/C=C(/C(=O)O)C(CCCC)c2cccs2)n1Cc1ccccc1Cl (stereo not drawn) |  | 18700 nM | Kb [4]: 3100 nM
27 | CCCCc1ncc(CCC(=O)O)n1Cc1ccccc1Cl | 2800 nM | 16500 nM | 
28 | CCCCc1ncc(/C=C(\C)C(=O)O)n1Cc1ccccc1Cl | 970 nM | 22300 nM | 
29 | CCCCc1ncc(/C=C(\Cc2ccc3c(c2)OCO3)C(=O)O)n1Cc1ccccc1Cl | 130 nM | 470 nM | ED50 (Rattus norvegicus [3]): 9.4 mg/kg
30 | CCCCc1ncc(/C=C(\Cc2ccc(C)s2)C(=O)O)n1Cc1ccccc1Cl | 130 nM |  | ED50 (Rattus norvegicus [3]): 7.6 mg/kg; IC50 [2]: 700 nM
31 | CCCCc1ncc(/C=C(\Cc2cccc(Oc3ccccc3)c2)C(=O)O)n1Cc1ccccc1Cl |  |  | Kb [8]: 18100 nM; IC50 [9]: 10000 nM
32 | CCCCc1ncc(/C=C(\Cc2ccsc2)C(=O)O)n1Cc1ccccc1Cl |  |  | ED50 (Rattus norvegicus [3]): 6.4 mg/kg; IC50 [2]: 330 nM
33 | CCCCc1ncc(/C=C(/C(=O)O)C(Cc2ccccc2)c2cccs2)n1Cc1ccccc1Cl (stereo not drawn) | 610 nM | 5200 nM | 
34 | CCCCc1ncc(/C=C(\Cc2c[nH]cn2)C(=O)O)n1Cc1ccccc1Cl | 310 nM | 250 nM | ED50 (Rattus norvegicus [3]): 11 mg/kg
35 | CCCCc1ncc(-c2cccc(C(=O)O)c2)n1Cc1ccccc1Cl | 4800 nM | 33900 nM | 
36 | CCCCc1ncc(/C=C(\Cc2ccc(Cl)c(Cl)c2)C(=O)O)n1Cc1ccccc1Cl | 13700 nM |  | IC50 [2]: 25600 nM
37 | CCCCc1ncc(/C=C(\Cc2ccncc2)C(=O)O)n1Cc1ccccc1Cl | 170 nM | 150 nM | ED50 (Rattus norvegicus [3]): 5.9 mg/kg
38 | CCCCc1ncc(/C=C(\Cc2cccnc2)C(=O)O)n1Cc1ccccc1Cl | 180 nM | 300 nM | ED50 (Rattus norvegicus [3]): 9.8 mg/kg
39 | CCCCc1ncc(/C=C(\Cc2ccc(N(C)C)cc2)C(=O)O)n1Cc1ccccc1Cl | 590 nM | 14600 nM | 
40 | CCCCc1ncc(/C=C(\Cc2ccc(O)cc2)C(=O)O)n1Cc1ccccc1Cl | 470 nM | 120 nM | 
41 | CCCCc1ncc(/C=C(\Cc2ccc(OC)s2)C(=O)O)n1Cc1ccccc1Cl | 30 nM |  | IC50 [2]: 90 nM
42 | CCCCc1ncc(/C=C(\CCc2ccccc2)C(=O)O)n1Cc1ccccc1Cl | 420 nM | 2900 nM | 
43 | CCCCc1ncc(/C=C(/C(=O)O)C(c2ccccc2)c2cccs2)n1Cc1ccccc1Cl (stereo not drawn) | 2300 nM |  | IC50 [2]: 2400 nM
44 | CCCCc1ncc(/C=C(/C(=O)O)c2ccccc2)n1Cc1ccccc1Cl | 600 nM | 20100 nM | 
45 | CCCCc1nc(Cl)c(CC(=O)O)n1Cc1ccccc1Cl |  |  | ED50 (Rattus norvegicus [3]): 30 mg/kg; Kb [10]: 2700 nM
46 | CCCCc1ncc(/C=C(/Cc2ccco2)C(=O)O)n1Cc1ccccc1Cl | 14400 nM | > 100000 nM | 
47 | CCCCc1ncc(/C=C(\Cc2ccccc2)C(=O)O)n1Cc1ccccc1Cl |  |  | Kb [11]: 64 nM; ED50 (Rattus norvegicus [3]): 14 mg/kg; IC50 [2]: 2600 nM
48 | CCCCc1ncc(-c2ccccc2C(=O)O)n1Cc1ccccc1Cl | 17200 nM | > 100000 nM | 
